# Measurements of several laboratories.
# Lines come from different studies, so protocols differ.
# Effect on: cell growth or viability
Structure (SMILES),cell line,assay,setting,endpoint,result
N=C(CC(O)c1cc2c(F)cc(F)cc2c2cc(C(F)(F)F)ccc12)Nc1cc(F)c(F)c(F)c1 (stereo not drawn),HepG2,neutral red,24 h,IC50,18.3 µM
O=C1[O][Pt]2([NH][C@@H]3CCCC[C@H]3[NH]2)[O]C1=O,THLE3,imaging,72 h,IC50,32.2 µM
N=C(CC(O)c1cc2c(F)cc(F)cc2c2cc(C(F)(F)F)ccc12)Nc1ccc(N2CCC(F)(F)CC2)cc1 (stereo not drawn),HepG2,neutral red,24 h,IC50,53.8 µM
Nc1c(C(=O)NCc2ccc(F)cc2)sc2nc(-c3ccccc3)ccc12,HepG2,,72 h,IC50,> 100 µM
O=C(Nc1ccc(Cl)cc1)Nc1cccc(-c2cn(Cc3ccc(Br)cc3)nn2)c1,Huh-7,CCK-8,"50 µM, 48 h",viability,60.5%
COc1ccc(-c2cc(C(F)(F)F)c3c(N)c(C(=O)NC4CC4)sc3n2)cc1,HepG2,,72 h,IC50,> 100 µM
N.N.[Cl][Pt][Cl],Ramos,ATP luminescence,"10 µM, 72 h",inhibition,100%
CN(C)C(=O)c1sc2nc(-c3ccccc3)ccc2c1N,HepG2,,72 h,IC50,> 100 µM
Cc1cccc(F)c1NC(=N)CC(O)c1cc2c(F)cc(F)cc2c2cc(C(F)(F)F)ccc12 (stereo not drawn),HepG2,neutral red,24 h,IC50,22.8 µM
